For data set [1], the target named is Phosphatidylinositol 4-kinase beta (Homo sapiens, UniProt Q9UBF8). Description: Inhibition of PIK4CB in human HeLa cells lysate pre incubated for 15 mins followed by ATP acyl phosphate probe addition and measured after 10 mins by LC-MS/MS analysis. It counts as subcellular.
Data set [2] deals with Acylglycerol kinase, mitochondrial (Homo sapiens, UniProt Q53H12). Briefly: Inhibition of AGK in human HeLa cells lysate pre incubated for 15 mins followed by ATP acyl phosphate probe addition and measured after 10 mins by LC-MS/MS analysis. It counts as subcellular. The method, boiled down: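 HeLa cell lysates (5 mg/mL total protein) were preincubated with inhibitor at 0, 0.8, 2, 10 or 50 μM for 15 min. ATP or ADP acylphosphate probe was then added (5 μM final) for 10 min, and reactions were stopped with urea. Up to four fragment ions per kinase probe-peptide were quantified by targeted MS. % inhibition was taken relative to untreated lysate. Run in duplicate.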

For data set [3], the target named is Eukaryotic elongation factor 2 kinase (Homo sapiens, UniProt O00418). Briefly: Inhibition of EEF2K in human HeLa cells lysate pre incubated for 15 mins followed by ATP acyl phosphate probe addition and measured after 10 mins by LC-MS/MS analysis. It counts as subcellular.
A short description of data set [4]: Inhibition of MAP3K5/MAP3K6/MAP3K15 in human HeLa cells lysate pre incubated for 15 mins followed by ATP acyl phosphate probe addition and measured after 10 mins by LC-MS/MS analysis. It counts as subcellular.
Data set [5] has as its target RPS6KA1/RPS6KA2/RPS6KA3 (Homo sapiens, UniProt P51812+Q15349+Q15418). Description: Inhibition of RSK1/2/3 in human HeLa cells lysate pre incubated for 15 mins followed by ATP acyl phosphate probe addition and measured after 10 mins by LC-MS/MS analysis. The data set is classed as subcellular.
Data set [6] deals with Inhibitor of nuclear factor kappa-B kinase subunit beta (Homo sapiens, UniProt O14920). Description: Inhibition of IKKB in human HeLa cells lysate pre incubated for 15 mins followed by ADP acyl phosphate probe addition and measured after 10 mins by LC-MS/MS analysis. It counts as subcellular.
Data set [7] deals with Serine/threonine-protein kinase MARK1 (Homo sapiens, UniProt Q9P0L2). Description: Inhibition of MARK1 in human HeLa cells lysate pre incubated for 15 mins followed by ADP acyl phosphate probe addition and measured after 10 mins by LC-MS/MS analysis. The data set is classed as subcellular.
Data set [8] concerns the target Cyclin-dependent kinase 2 (Homo sapiens, UniProt P24941). Briefly: Inhibition of CDK2 in human HeLa cells lysate at 50 uM pre incubated for 15 mins followed by ADP acyl phosphate probe addition and measured after 10 mins by LC-MS/MS analysis relative to control. The data set is classed as subcellular. To be noted: time 25.0 min. The method, boiled down:
(§1)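 KiNativ profiling in HeLa lysate (5 mg/mL total protein). Lysate incubated 15 min with inhibitor at 50, 10, 2, 0.8 or 0 μM. ATP or ADP acylphosphate probe then added (5 μM final) and reacted 10 min. Reaction stopped with urea and analysed by targeted MS, using up to four fragment ions per kinase peptide-probe conjugate. % inhibition taken against untreated lysate. Run in duplicate.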

Data set [9] concerns the target Cyclin-dependent kinase 13 (Homo sapiens, UniProt Q14004). Description: Inhibition of CHED in human HeLa cells lysate at 10 uM pre incubated for 15 mins followed by ADP acyl phosphate probe addition and measured after 10 mins by LC-MS/MS analysis relative to control. The data set is classed as subcellular. The note with it: time 25.0 min. The method, boiled down:
as §1

Data set [10] can be described thus: Inhibition of NEK6/7 in human HeLa cells lysate at 10 uM pre incubated for 15 mins followed by ADP acyl phosphate probe addition and measured after 10 mins by LC-MS/MS analysis relative to control. The note with it: 25 min, condition cancer.
Data set [11] can be described thus: Inhibition of PCTAIRE2/ICK in human HeLa cells lysate at 10 uM pre incubated for 15 mins followed by ADP acyl phosphate probe addition and measured after 10 mins by LC-MS/MS analysis relative to control. To be noted: 25 min, condition cancer.
Data set [12] addresses Peripheral plasma membrane protein CASK (Homo sapiens) (UniProt O14936). Description: Inhibition of CASK in human HeLa cells lysate at 10 uM pre incubated for 15 mins followed by ADP acyl phosphate probe addition and measured after 10 mins by LC-MS/MS analysis relative to control. The data set is classed as subcellular. To be noted: time 25.0 min. The gist of the method: as §1

Data set [13] can be described thus: Inhibition of CK1g1/g2/g3 in human HeLa cells lysate at 10 uM pre incubated for 15 mins followed by ADP acyl phosphate probe addition and measured after 10 mins by LC-MS/MS analysis relative to control. To be noted: 25 min, condition cancer.
In data set [14] the target is T1, Dual specificity mitogen-activated protein kinase kinase 7 (Homo sapiens) (UniProt O14733).
T1 sequence (whole entry): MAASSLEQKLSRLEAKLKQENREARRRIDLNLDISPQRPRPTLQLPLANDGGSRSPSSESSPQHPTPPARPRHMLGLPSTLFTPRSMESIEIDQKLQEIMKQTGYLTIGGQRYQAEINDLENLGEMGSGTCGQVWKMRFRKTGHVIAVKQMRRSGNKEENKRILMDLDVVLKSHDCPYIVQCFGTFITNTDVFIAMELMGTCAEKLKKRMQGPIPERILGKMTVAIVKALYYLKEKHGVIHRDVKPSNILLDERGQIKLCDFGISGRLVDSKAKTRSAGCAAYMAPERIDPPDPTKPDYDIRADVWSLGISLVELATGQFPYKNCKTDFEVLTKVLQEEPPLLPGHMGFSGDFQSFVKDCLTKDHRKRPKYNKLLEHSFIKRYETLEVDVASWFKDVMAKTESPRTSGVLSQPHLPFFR
Briefly: Inhibition of MAP2K7 in human HeLa cells lysate at 2 uM pre incubated for 15 mins followed by ADP acyl phosphate probe addition and measured after 10 mins by LC-MS/MS analysis relative to control. The note with it: time 25.0 min. The data set is classed as subcellular.

In data set [15] the target is Serine/threonine-protein kinase 24 (Homo sapiens, UniProt Q9Y6E0). Briefly: Inhibition of MST3 in human HeLa cells lysate at 50 uM pre incubated for 15 mins followed by ATP acyl phosphate probe addition and measured after 10 mins by LC-MS/MS analysis relative to control. It counts as subcellular. To be noted: time 25.0 min.
A short description of data set [16]: Inhibition of NEK6/7 in human HeLa cells lysate at 50 uM pre incubated for 15 mins followed by ATP acyl phosphate probe addition and measured after 10 mins by LC-MS/MS analysis relative to control. The note with it: 25 min, condition cancer.
Data set [17] concerns the target Mitogen-activated protein kinase 14 (Homo sapiens, UniProt Q16539). Briefly: Inhibition of p38a in human HeLa cells lysate at 10 uM pre incubated for 15 mins followed by ATP acyl phosphate probe addition and measured after 10 mins by LC-MS/MS analysis relative to control. The data set is classed as subcellular. To be noted: time 25.0 min.
The target in data set [18] is Serine/threonine-protein kinase ATR (Homo sapiens, UniProt Q13535). Description: Inhibition of ATR in human HeLa cells lysate at 2 uM pre incubated for 15 mins followed by ATP acyl phosphate probe addition and measured after 10 mins by LC-MS/MS analysis relative to control. The note with it: time 25.0 min. It counts as subcellular. The method, boiled down: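 KiNativ-type profiling in HeLa lysate (5 mg/mL total protein). Lysate preincubated 15 min with inhibitor at 50, 10, 2, 0.8 or 0 μM, then ATP or ADP acylphosphate probe added (5 μM final) for 10 min. Reaction stopped with urea and analysed by targeted MS, using up to four fragment ions per kinase peptide-probe conjugate. % inhibition calculated against untreated lysate. Duplicate reactions.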

Data set [19] in a line: Cmax in Sprague-Dawley rat at 1 mg/kg, iv measured up to 8 hrs by LC-MS/MS analysis. It counts as ADME, organism-based. To be noted: in vivo.

This is an account of results in ChEMBL document CHEMBL5661979, “Pharmacological inhibition of BMK1 suppresses tumor growth through promyelocytic leukemia protein” (Cancer Cell, 2010).

Mitogen-activated protein kinase 14, sequence (Q16539 whole entry): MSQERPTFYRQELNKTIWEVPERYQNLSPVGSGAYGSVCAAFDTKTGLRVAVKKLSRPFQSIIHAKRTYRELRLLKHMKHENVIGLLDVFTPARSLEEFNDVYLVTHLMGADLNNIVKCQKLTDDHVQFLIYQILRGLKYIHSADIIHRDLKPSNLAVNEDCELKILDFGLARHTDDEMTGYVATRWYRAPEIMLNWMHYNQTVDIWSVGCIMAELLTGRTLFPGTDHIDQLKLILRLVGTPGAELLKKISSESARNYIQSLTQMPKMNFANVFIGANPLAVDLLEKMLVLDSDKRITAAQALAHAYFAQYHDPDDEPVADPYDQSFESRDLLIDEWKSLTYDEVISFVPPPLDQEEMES
Serine/threonine-protein kinase MARK1, sequence (Q9P0L2 whole entry): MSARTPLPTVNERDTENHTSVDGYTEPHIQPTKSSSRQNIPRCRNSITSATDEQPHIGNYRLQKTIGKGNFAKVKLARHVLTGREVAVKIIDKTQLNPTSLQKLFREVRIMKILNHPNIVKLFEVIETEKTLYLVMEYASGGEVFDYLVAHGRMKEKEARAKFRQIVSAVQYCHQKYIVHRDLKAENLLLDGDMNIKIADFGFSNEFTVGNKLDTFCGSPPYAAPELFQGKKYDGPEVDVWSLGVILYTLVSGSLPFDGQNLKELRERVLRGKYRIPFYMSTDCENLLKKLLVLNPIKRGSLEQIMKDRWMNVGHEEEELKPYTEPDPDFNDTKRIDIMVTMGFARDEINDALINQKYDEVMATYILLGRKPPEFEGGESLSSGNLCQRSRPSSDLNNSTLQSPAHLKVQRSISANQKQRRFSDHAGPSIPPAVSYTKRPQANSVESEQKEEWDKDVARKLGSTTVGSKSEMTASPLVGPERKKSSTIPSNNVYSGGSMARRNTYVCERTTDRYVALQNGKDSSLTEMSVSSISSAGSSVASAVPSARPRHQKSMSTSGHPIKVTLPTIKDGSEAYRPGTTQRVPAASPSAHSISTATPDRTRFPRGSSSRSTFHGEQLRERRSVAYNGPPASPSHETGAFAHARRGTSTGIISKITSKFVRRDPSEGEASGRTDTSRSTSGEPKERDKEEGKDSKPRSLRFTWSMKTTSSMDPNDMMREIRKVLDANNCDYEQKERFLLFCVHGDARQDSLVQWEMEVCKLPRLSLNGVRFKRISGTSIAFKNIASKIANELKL
Serine/threonine-protein kinase 24, sequence (Q9Y6E0 whole entry, looked up): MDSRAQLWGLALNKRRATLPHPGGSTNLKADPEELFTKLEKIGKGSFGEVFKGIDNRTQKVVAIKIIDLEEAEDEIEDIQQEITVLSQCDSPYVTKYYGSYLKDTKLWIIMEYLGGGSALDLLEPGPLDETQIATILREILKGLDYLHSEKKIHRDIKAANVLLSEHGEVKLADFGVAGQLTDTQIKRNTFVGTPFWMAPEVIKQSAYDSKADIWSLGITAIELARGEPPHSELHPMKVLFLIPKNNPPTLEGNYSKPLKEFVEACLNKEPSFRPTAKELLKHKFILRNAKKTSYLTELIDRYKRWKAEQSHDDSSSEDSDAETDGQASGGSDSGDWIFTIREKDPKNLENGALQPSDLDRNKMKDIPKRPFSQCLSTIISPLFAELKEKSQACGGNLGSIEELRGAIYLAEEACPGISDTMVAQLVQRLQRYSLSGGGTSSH
Serine/threonine-protein kinase ATR, sequence (Q13535 whole entry, looked up, the tested form may be a part): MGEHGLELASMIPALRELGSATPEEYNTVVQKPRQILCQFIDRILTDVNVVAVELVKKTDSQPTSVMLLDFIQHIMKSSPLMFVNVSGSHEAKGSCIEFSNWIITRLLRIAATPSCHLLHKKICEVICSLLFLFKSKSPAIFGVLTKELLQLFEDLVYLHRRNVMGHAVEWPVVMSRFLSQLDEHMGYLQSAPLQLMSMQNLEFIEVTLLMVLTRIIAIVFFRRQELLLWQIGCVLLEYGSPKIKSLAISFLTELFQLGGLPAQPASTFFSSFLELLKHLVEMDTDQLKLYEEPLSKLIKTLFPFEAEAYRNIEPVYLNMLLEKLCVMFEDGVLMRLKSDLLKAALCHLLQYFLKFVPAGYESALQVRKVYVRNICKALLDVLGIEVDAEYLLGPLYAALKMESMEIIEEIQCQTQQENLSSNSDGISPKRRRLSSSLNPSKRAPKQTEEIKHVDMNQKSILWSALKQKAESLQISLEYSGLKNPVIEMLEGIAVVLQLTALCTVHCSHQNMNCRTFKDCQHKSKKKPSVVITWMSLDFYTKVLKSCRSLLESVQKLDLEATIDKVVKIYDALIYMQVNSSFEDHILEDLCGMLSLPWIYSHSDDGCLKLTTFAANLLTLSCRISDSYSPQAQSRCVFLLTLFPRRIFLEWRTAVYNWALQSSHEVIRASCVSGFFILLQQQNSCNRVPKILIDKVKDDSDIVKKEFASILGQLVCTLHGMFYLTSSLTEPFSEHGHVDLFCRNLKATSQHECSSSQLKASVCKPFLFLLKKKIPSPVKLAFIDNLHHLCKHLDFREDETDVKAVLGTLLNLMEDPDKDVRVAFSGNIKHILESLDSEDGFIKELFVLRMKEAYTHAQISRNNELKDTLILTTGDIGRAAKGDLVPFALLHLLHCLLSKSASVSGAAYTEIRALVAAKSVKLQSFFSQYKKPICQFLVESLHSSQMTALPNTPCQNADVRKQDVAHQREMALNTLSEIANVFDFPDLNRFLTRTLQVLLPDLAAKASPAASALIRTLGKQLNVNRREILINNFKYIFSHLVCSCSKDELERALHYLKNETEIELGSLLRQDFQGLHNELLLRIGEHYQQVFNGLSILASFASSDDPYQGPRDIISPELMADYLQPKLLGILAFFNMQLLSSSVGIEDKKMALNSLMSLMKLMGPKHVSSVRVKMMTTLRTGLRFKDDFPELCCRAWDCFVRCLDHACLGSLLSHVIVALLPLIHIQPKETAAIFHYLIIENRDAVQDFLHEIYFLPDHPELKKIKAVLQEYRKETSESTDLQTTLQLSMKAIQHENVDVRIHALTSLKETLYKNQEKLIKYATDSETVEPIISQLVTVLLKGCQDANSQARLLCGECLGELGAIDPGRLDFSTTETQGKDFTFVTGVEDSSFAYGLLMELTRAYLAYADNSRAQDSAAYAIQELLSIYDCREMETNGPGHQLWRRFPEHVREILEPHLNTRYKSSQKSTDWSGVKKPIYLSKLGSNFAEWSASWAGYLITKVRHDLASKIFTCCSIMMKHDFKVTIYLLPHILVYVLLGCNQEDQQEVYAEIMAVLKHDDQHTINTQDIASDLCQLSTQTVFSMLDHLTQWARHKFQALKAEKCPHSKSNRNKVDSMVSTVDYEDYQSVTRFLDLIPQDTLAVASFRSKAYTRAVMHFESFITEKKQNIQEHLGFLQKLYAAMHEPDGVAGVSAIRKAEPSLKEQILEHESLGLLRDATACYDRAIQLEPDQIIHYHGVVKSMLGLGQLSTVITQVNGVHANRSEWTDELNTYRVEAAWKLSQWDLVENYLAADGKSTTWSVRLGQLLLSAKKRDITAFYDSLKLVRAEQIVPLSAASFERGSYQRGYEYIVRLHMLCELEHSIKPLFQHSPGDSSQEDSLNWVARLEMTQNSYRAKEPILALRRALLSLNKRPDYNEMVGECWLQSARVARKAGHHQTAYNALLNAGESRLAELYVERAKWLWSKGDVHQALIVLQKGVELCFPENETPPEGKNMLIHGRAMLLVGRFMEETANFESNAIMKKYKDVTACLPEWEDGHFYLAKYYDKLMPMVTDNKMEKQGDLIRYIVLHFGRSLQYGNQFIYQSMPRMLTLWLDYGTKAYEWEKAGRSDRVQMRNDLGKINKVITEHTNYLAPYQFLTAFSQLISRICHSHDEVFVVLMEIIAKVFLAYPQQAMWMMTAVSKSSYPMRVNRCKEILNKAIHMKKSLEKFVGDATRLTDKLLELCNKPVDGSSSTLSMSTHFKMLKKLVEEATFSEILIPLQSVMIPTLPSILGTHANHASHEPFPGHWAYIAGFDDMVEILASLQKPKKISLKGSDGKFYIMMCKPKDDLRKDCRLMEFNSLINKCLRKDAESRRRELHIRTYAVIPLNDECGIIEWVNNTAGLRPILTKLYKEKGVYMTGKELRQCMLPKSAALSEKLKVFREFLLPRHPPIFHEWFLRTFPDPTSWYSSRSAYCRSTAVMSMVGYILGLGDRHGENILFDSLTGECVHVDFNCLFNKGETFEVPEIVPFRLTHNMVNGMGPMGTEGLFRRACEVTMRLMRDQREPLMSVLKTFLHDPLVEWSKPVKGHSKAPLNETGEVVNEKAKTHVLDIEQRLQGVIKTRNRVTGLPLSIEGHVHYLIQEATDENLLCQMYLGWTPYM
Inhibitor of nuclear factor kappa-B kinase subunit beta, sequence (O14920 whole entry): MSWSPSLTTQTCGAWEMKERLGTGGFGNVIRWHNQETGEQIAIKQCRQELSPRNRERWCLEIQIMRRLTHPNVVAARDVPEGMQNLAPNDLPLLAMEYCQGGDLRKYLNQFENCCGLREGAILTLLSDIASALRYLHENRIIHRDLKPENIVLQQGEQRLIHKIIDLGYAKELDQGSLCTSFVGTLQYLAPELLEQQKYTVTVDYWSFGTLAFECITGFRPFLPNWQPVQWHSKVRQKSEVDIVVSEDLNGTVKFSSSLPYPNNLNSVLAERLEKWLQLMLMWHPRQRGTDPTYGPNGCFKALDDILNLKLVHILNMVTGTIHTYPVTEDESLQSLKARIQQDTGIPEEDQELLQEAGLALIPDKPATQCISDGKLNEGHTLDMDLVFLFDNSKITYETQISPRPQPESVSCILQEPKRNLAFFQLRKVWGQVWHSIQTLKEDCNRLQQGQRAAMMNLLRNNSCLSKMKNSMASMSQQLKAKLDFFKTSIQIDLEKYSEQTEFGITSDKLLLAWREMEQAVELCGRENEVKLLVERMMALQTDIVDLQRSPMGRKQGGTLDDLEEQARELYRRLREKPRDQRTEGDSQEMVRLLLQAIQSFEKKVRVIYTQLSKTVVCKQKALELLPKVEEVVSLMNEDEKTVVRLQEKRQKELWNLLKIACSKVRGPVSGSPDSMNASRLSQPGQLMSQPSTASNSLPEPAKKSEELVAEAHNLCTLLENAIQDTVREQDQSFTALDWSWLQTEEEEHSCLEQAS

For the molecule `CCOc1cc(N2CCC(O)CC2)ccc1Nc1ncc2c(n1)N(C)c1ccccc1C(=O)N2C`, the half-maximal inhibitory concentration (IC50) in [1] was 34 µM; in data set [2] it was above 50 µM; in data set [3], above 50 µM; in [4] it was above 50 µM; in data set [5] it was above 50 µM; in [6], above 50 µM. Also, the concentration for half-maximal inhibition (IC50) in data set [7] is above 50 µM. Besides, the inhibition in data set [8] was -3.2%; in [9], 10.7%; in data set [12] it was -8.1%; in data set [14], 17.9%; in data set [15], -4.6%; in data set [17] it was -4%. In addition, in data set [18], the inhibition is 25.9%. For the same molecule, the inhibition at 10 µM was -11.8% in data set [10], -0.9% in data set [11] and 18.1% in data set [13]. In addition, the inhibition at 50 µM in data set [16] is -11.1%. The same molecule yielded a Cmax in data set [19] of 927 nM.

A word on the IC50: it is the point on the concentration scale where inhibition reaches its midpoint. As usually defined, the inhibition is the change of the read-out against control, counted positive when it falls. For orientation: Cmax means the highest concentration seen after dosing.
